According to ChEMBL document CHEMBL3992547, “Antimicrobial activity of rhodanine-3-acetic acid derivatives” (Bioorg Med Chem, 2017):
In brackets after ≈: the same amount, converted by molar mass. Activity calls are given as the source filed them. No cut-off for these calls is given here.

How the values were obtained:
[1] = system: Mycobacterium tuberculosis; experiment: Antimycobacterial activity against Mycobacterium tuberculosis H37Rv 331/88 measured after 14 days by micromethod; format: functional; details: H37Rv 331/88, 336 h
[2] = system: Mycobacterium tuberculosis; experiment: Antimycobacterial activity against Mycobacterium tuberculosis H37Rv 331/88 measured after 21 days by micromethod; format: functional; details: H37Rv 331/88, 504 h
[3] = system: Mycobacterium avium; experiment: Antimycobacterial activity against Mycobacterium avium 330/88 measured after 14 days by micromethod; format: functional; details: 330/88, 336 h
[4] = system: Mycobacterium avium; experiment: Antimycobacterial activity against Mycobacterium avium 330/88 measured after 21 days by micromethod; format: functional; details: 330/88, 504 h
[5] = system: Mycobacterium kansasii; experiment: Antimycobacterial activity against Mycobacterium kansasii isolate 235/80 after 7 days by micromethod; format: functional; details: isolate 235/80, 168 h
[6] = system: Mycobacterium kansasii; experiment: Antimycobacterial activity against Mycobacterium kansasii isolate 235/80 after 14 days by micromethod; format: functional; details: isolate 235/80, 336 h
[7] = system: Mycobacterium kansasii; experiment: Antimycobacterial activity against Mycobacterium kansasii isolate 235/80 after 21 days by micromethod; format: functional; details: isolate 235/80, 504 h
[8] = system: Mycobacterium kansasii; experiment: Antimycobacterial activity against Mycobacterium kansasii isolate 6509/96 after 7 days by micromethod; format: functional; details: isolate 6509/96, 168 h
[9] = system: Mycobacterium kansasii; experiment: Antimycobacterial activity against Mycobacterium kansasii isolate 6509/96 after 14 days by micromethod; format: functional; details: isolate 6509/96, 336 h
[10] = system: Mycobacterium kansasii; experiment: Antimycobacterial activity against Mycobacterium kansasii isolate 6509/96 after 21 days by micromethod; format: functional; details: isolate 6509/96, 504 h
[11] = Solubility of the compound in Sula's semisynthetic medium up to 1 mM; format: physicochemical
[12] = system: Staphylococcus aureus; experiment: Antibacterial activity against Staphylococcus aureus CCM 4516/08 incubated for 24 hrs under dark condition by microdilution broth assay; format: functional; details: CCM 4516/08, 24 h
In short: (§1)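 Broth microdilution per M07-A07, modified, in Mueller-Hinton broth adjusted to pH 7.4 (±0.2). Inoculum is prepared in sterile water to McFarland 0.5 (1.5 × 10⁸ CFU/mL). Plates are incubated in the dark at 35 °C in humid air. MIC is read after 24 and 48 h as at least 95% growth reduction versus control (IC₉₅).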

[13] = system: Staphylococcus aureus; experiment: Antibacterial activity against Staphylococcus aureus CCM 4516/08 incubated for 48 hrs under dark condition by microdilution broth assay; format: functional; details: CCM 4516/08, 48 h; in short: as §1
[14] = system: Staphylococcus aureus; experiment: Antibacterial activity against methicillin-resistant Staphylococcus aureus H 5996/08 incubated for 24 hrs under dark condition by microdilution broth assay; format: functional; details: H 5996/08, 24 h
In short: (§2)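 Microdilution broth method modified per M07-A07, in Mueller-Hinton broth adjusted to pH 7.4 (±0.2). Inoculum made in sterile water to 0.5 McFarland (1.5 × 10⁸ CFU/mL). Plates incubated in the dark at 35 °C in a humid atmosphere, with reads at 24 and 48 h. MIC taken as at least 95% growth reduction (IC₉₅) versus control.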

[15] = system: Staphylococcus aureus; experiment: Antibacterial activity against methicillin-resistant Staphylococcus aureus H 5996/08 incubated for 48 hrs under dark condition by microdilution broth assay; format: functional; details: H 5996/08, 48 h; in short: as §2
[16] = system: Staphylococcus epidermidis; experiment: Antibacterial activity against Staphylococcus epidermidis H 6966/08 incubated for 24 hrs under dark condition by microdilution broth assay; format: functional; details: H 6966/08, 24 h; in short: as §1
[17] = system: Staphylococcus epidermidis; experiment: Antibacterial activity against Staphylococcus epidermidis H 6966/08 incubated for 48 hrs under dark condition by microdilution broth assay; format: functional; details: H 6966/08, 48 h; in short: as §1
[18] = system: Escherichia coli; experiment: Antibacterial activity against Escherichia coli CCM 4517 incubated for 24 hrs under dark condition by microdilution broth assay; format: functional; details: CCM 4517, 24 h; in short: as §1
[19] = system: Escherichia coli; experiment: Antibacterial activity against Escherichia coli CCM 4517 incubated for 48 hrs under dark condition by microdilution broth assay; format: functional; details: CCM 4517, 48 h; in short: as §1
[20] = system: Klebsiella pneumoniae; experiment: Antibacterial activity against Klebsiella pneumoniae D 11750/08 up to 500 uM incubated for 24 to 48 hrs under dark condition by microdilution broth assay; format: functional; in short: as §1
[21] = system: Klebsiella pneumoniae; experiment: Antibacterial activity against ESBL positive Klebsiella pneumoniae J 14368/08 up to 500 uM incubated for 24 to 48 hrs under dark condition by microdilution broth assay; format: functional; in short: as §1
[22] = system: Pseudomonas aeruginosa; experiment: Antibacterial activity against Pseudomonas aeruginosa CCM 1961 up to 500 uM incubated for 24 to 48 hrs under dark condition by microdilution broth assay; format: functional; in short: as §1
[23] = system: Pichia kudriavzevii; experiment: Antifungal activity against Candida krusei E28 after 24 to 48 hrs hrs by microdilution broth assay; format: functional
In short: (§3)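 Broth microdilution per CLSI M27-A3 and M38-A2 in RPMI 1640 with glutamine, buffered to pH 7.0 with MOPS. Compounds are diluted in DMSO. Final inoculum is 5 × 10³ CFU/mL for yeasts and 0.5–5 × 10⁴ CFU/mL for moulds. Plates are incubated in the dark at 35 °C in humid air and read visually and/or at 540 nm after 24 and 48 h. MIC is ≥80% growth reduction (IC₈₀) for yeasts and ≥50% (IC₅₀) for filamentous fungi.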

[24] = system: Lichtheimia corymbifera; experiment: Antifungal activity against Absidia corymbifera 272 after 24 to 48 hrs hrs by microdilution broth assay; format: functional; in short: as §3
[25] = system: Enterococcus; experiment: Antibacterial activity against Enterococcus sp. J 14365/08 incubated for 24 hrs under dark condition by microdilution broth assay; details: J 14365/08, 24 h
[26] = system: Enterococcus; experiment: Antibacterial activity against Enterococcus sp. J 14365/08 incubated for 48 hrs under dark condition by microdilution broth assay; details: J 14365/08, 48 h

Row | Compound | MIC [1] | MIC [2] | MIC [3] | MIC [4] | MIC [5] | MIC [6] | MIC [7] | MIC [8] | MIC [9] | MIC [10] | solubility [11] | MIC95 [12] | MIC95 [13] | MIC95 [14] | MIC95 [15] | MIC95 [16] | MIC95 [17] | MIC95 [18] | MIC95 [19] | Activity [20] | other results
1 | COc1ccc(OC(=O)CN2C(=O)CSC2=S)cc1 | 1000 µM (≈ 297 µg/mL) | 1000 µM (≈ 297 µg/mL) | 1000 µM (≈ 297 µg/mL) | 1000 µM (≈ 297 µg/mL) | 1000 µM (≈ 297 µg/mL) | 1000 µM (≈ 297 µg/mL) | 1000 µM (≈ 297 µg/mL) | 1000 µM (≈ 297 µg/mL) | 1000 µM (≈ 297 µg/mL) | 1000 µM (≈ 297 µg/mL) | Soluble | > 500 µM | > 500 µM | > 500 µM | > 500 µM | 500 µM (≈ 149 µg/mL) | > 500 µM | > 500 µM | > 500 µM | inactive | Activity [21]: inactive; Activity [22]: inactive; Activity [23]: inactive; Activity [24]: inactive; MIC95 [25]: 500 µM (≈ 149 µg/mL); MIC95 [26]: > 500 µM
2 | O=C(O)CN1C(=O)/C(=C/c2cccc(O)c2)SC1=S | 1000 µM (≈ 295 µg/mL) | 1000 µM (≈ 295 µg/mL) | > 1000 µM | > 1000 µM | 1000 µM (≈ 295 µg/mL) | 1000 µM (≈ 295 µg/mL) | 1000 µM (≈ 295 µg/mL) | 500 µM (≈ 148 µg/mL) | 1000 µM (≈ 295 µg/mL) | 1000 µM (≈ 295 µg/mL) | Soluble | > 500 µM | > 500 µM | 500 µM (≈ 148 µg/mL) | > 500 µM | > 500 µM | > 500 µM | > 500 µM | > 500 µM | inactive | Activity [21]: inactive; Activity [22]: inactive; Activity [23]: inactive; Activity [24]: inactive; MIC95 [25]: 500 µM (≈ 148 µg/mL); MIC95 [26]: > 500 µM
3 | O=C(CN1C(=O)CSC1=S)Oc1ccccc1 | 1000 µM (≈ 267 µg/mL) | 1000 µM (≈ 267 µg/mL) | 1000 µM (≈ 267 µg/mL) | 1000 µM (≈ 267 µg/mL) | 500 µM (≈ 134 µg/mL) | 1000 µM (≈ 267 µg/mL) | 1000 µM (≈ 267 µg/mL) | 500 µM (≈ 134 µg/mL) | 1000 µM (≈ 267 µg/mL) | 1000 µM (≈ 267 µg/mL) | Soluble | > 125 µM | > 125 µM | > 125 µM | > 125 µM | > 125 µM | > 125 µM | > 125 µM | > 125 µM | inactive | Activity [21]: inactive; Activity [22]: inactive; Activity [23]: inactive; Activity [24]: inactive; MIC95 [25]: 125 µM (≈ 33.4 µg/mL); MIC95 [26]: > 125 µM
4 | O=C(CN1C(=O)CSC1=S)Nc1ccc([N+](=O)[O-])cc1 | 500 µM (≈ 156 µg/mL) | 500 µM (≈ 156 µg/mL) | 1000 µM (≈ 311 µg/mL) | 1000 µM (≈ 311 µg/mL) | 500 µM (≈ 156 µg/mL) | 500 µM (≈ 156 µg/mL) | 1000 µM (≈ 311 µg/mL) | 500 µM (≈ 156 µg/mL) | 500 µM (≈ 156 µg/mL) | 1000 µM (≈ 311 µg/mL) | Soluble | 500 µM (≈ 156 µg/mL) | 500 µM (≈ 156 µg/mL) | 500 µM (≈ 156 µg/mL) | 500 µM (≈ 156 µg/mL) | 250 µM (≈ 77.8 µg/mL) | 250 µM (≈ 77.8 µg/mL) | > 500 µM | > 500 µM | inactive | Activity [21]: inactive; Activity [22]: inactive; Activity [23]: inactive; Activity [24]: inactive; MIC95 [25]: 250 µM (≈ 77.8 µg/mL); MIC95 [26]: 250 µM (≈ 77.8 µg/mL)
5 | O=C(CN1C(=O)/C(=C/c2cc(Cl)ccc2O)SC1=S)Nc1ccc(Cl)cc1 | 16 µM (≈ 7.03 µg/mL) | 32 µM (≈ 14.1 µg/mL) | 250 µM (≈ 110 µg/mL) | 250 µM (≈ 110 µg/mL) | 125 µM (≈ 54.9 µg/mL) | 125 µM (≈ 54.9 µg/mL) | 250 µM (≈ 110 µg/mL) | 125 µM (≈ 54.9 µg/mL) | 250 µM (≈ 110 µg/mL) | 250 µM (≈ 110 µg/mL) | Insoluble | 250 µM (≈ 110 µg/mL) | > 250 µM | 125 µM (≈ 54.9 µg/mL) | > 250 µM | 250 µM (≈ 110 µg/mL) | > 250 µM | > 250 µM | > 250 µM | inactive | Activity [21]: inactive; Activity [22]: inactive; Activity [23]: inactive; Activity [24]: inactive; MIC95 [25]: > 250 µM; MIC95 [26]: > 250 µM
